# Experimental data gathered from unrelated publications.
# Protocols differ between the studies behind these lines.
# Target: NT-3 growth factor receptor (NTRK3, Homo sapiens, UniProt Q16288)
SMILES,effect on,mode,method,tested at,quantity,result
Cn1cncc1[C@@](O)(COc1ccc(C#N)cc1-c1ccc(OC(F)(F)F)cc1)c1ccc(C#N)cc1,cell-free assay,,competition with immobilised ligand,1 µM,remaining binding,99%
Nc1ncc(-c2nc(N3CCOCC3)nc(N3CCOCC3)n2)c(C(F)F)n1,cell-free assay,,competition with immobilised ligand,10 µM,remaining binding,87%
C#Cc1n[nH]c2c(-c3cn(C(C)c4ccccn4)c(=O)[nH]c3=O)cc(F)cc12 (centres unmarked),enzyme activity,inhibitor,,1 µM,inhibition,12.3%
N#CC1(c2ccccn2)CCN(Cc2cc(C(=O)O)c(=O)n3ccccc23)CC1,cell-free assay,,competition with immobilised ligand,1 µM,remaining binding,70%
COc1ncccc1-c1cnn2ccc(N3CCN(C(=O)OC(C)C)CC3)nc12,binding,,competition with immobilised ligand,1 µM,remaining binding,50%
O=c1[nH]c2ccccc2n1C1CCN(Cc2ccc(-c3[nH]c4cc5ncnc5cc4nc3-c3ccccc3)cc2)CC1,cell-free assay,,,0.5 µM,remaining signal,116%
Cn1cc(-c2cccc(N3CCc4c(sc5c4CC(C)(C)C5)C3=O)c2CO)cc(Nc2ccncn2)c1=O,enzyme activity,inhibitor,,1 µM,inhibition,-8%
Cc1nn(C)cc1-c1nc2c(N3CCN(Cc4ccc(Cl)cc4)CC3)c(Cl)cnc2[nH]1,binding,,competition with immobilised ligand,1 µM,remaining binding,57%
CC(C)(C)c1cc(C=C(C#N)C#N)cc(Br)c1O,enzyme activity,inhibitor,,0.5 µM,remaining activity,104%
C#Cc1n[nH]c2c(-c3cn([C@@H](C)c4ccccc4)c(=O)[nH]c3=O)cc(F)cc12,enzyme activity,inhibitor,,0.1 µM,inhibition,11.4%
Cn1cc(-c2cc(F)cc(N3CCn4c(cc5c4CCCC5)C3=O)c2CO)cc(Nc2ccc(N3CCN(C4COC4)CC3)cn2)c1=O,enzyme activity,inhibitor,,0.1 µM,inhibition,15%
